CXCR6 block: inhibitors of human CXCR6 receptor; CHO-K1 PathHunter CXCR6 beta-arrestin, luminescence; inhibition, % at 20 µM; 360,000 tested, 0.36% active; in the data active = inhibition above about 34%, passing the limit was not always enough;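 note: antagonist mode with CXCL16 agonist at 10 nM final; 0% = 10 nM CXCL16 with DMSO and 100% = unstimulated wells without agonist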
Target sequence (O00574 whole entry, looked up): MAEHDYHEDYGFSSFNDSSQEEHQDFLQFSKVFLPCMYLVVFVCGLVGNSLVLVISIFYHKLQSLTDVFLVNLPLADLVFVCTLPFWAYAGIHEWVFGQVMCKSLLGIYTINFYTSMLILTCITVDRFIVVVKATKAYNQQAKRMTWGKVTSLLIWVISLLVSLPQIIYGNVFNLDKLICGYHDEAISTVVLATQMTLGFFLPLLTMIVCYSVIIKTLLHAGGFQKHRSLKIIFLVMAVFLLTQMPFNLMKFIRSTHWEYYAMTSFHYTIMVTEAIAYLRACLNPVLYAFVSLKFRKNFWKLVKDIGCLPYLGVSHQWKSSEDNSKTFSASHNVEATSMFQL
APJ antag: blocks the human apelin receptor APJ. inhibition, % at 20 µM. P35414. 330,000 tested, 0.32% active. CHO-K1 APJ beta-arrestin complementation, luminescence;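 active = inhibition above about 40% at 20 µM, limit read from the data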;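 note: cells challenged with 10 nM apelin-13 agonist together with compound; plate controls were apelin-13 plus DMSO wells for no effect and DMSO wells lacking apelin-13 for full effect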
EBI2 antag: EBI2 (human) antagonism | P32249 | EBI2 beta-arrestin recruitment, luminescence, 7a,25-OHC stimulated | inhibition, % at 5 µM | 360,000 tested, 0.81% active; in the data active = inhibition above about 38%;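 note: enzyme fragment complementation signal reports receptor beta-arrestin coupling in cells; 0% = agonist plus DMSO wells and 100% = wells without agonist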
CCR6 antag: CCR6 (human) receptor antagonism | CHO-K1 CCR6 PathHunter beta-arrestin, luminescence, CCL20-stimulated | inhibition, % at 20 µM | 340,000 tested, 0.49% active | AID 493098;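 active = compounds whose inhibition of the agonist-driven luminescence signal at 20 µM reaches about 50%, limit read from the data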;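 note: cells stimulated with CCL20 at 14 nM final; plate controls were DMSO with CCL20 for no effect and DMSO without agonist for full effect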
APJ ag: agonists of human APJ apelin receptor. 330,000 tested, 0.11% active. AID 2520. P35414. activation, % at 20 µM. CHO-K1 APJ PathHunter beta-arrestin, luminescence; 0% DMSO wells, 100% apelin;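 active = activation more than six SD over the plate average, tested at 20 µM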;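 note: 0% = DMSO alone and 100% = apelin-13 at 10 nM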
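Incubation: overnight seeding, 90 min compound at 25 °C, 1 h detection; test system: PathHunter CHO-K1 APJ (AGTRL-1) beta-arrestin reporter cells; amount: 1000 cells/well; doses: one dose, 20 µM compound, 1% DMSO; measured by: beta-gal luminescence; measure: agonist-driven arrestin binding to APJ; benchmarks: negative DMSO alone, positive Apelin-13 at 10 nM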
HTR2A ag: agonists of mouse serotonin 5-HT2A receptor (HTR2A). P35363. CHO-K1 mHTR2A beta-arrestin complementation, luminescence; percent of 30 µM serotonin response. activation, % at 7.6 µM. 360,000 tested, 0.66% active. AID 624169;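 active = activation above a run cutoff, the mean activation of all tested compounds plus 3 SD, cut at about 14% in these data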;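 note: 0% = plate median of compound wells and 100% = 30 µM serotonin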
EBI2 conf: EBI2 (human) antagonism, single concentration confirmation | shares compounds with EBI2 antag | EBI2 beta-arrestin luminescence, 7a,25-OHC antagonism | inhibition, % at 5 µM | 2,400 tested, 29% active | AID 651997;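 active = inhibition of at least 50%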
EBI2 agonist: EBI2 agonism counter-screen | shares compounds with EBI2 antag | EBI2-expressing cells, agonist mode, luminescence, 60 min; 0% vehicle, 100% 7α,25-dihydroxycholesterol control | activation, % at 5 µM | 2,400 tested, under 10 active | AID 652000;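 active = activation of at least 50%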
bGal cs: beta-galactosidase inhibition counter-screen | shares compounds with EBI2 antag | purified beta-galactosidase, luminescent Galacton Star, 15 min | inhibition, % at 5 µM | 2,400 tested, 1% active | AID 652176;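 active = replicate-average signal at least 3 plate SD below neutral wells, shown as high inhibition, flagging enzyme-inhibiting false positives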;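 note: 0% = DMSO wells with enzyme and 100% = wells lacking enzyme; higher means stronger loss of beta-gal luminescence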
Starred values were filed as active, the others as inactive; nt = no result shown. Rows were chosen to be rich in hits. Some 2.1% of all compounds tested hit in one or more screens of this group.

SMILES | CXCR6 block | APJ antag | EBI2 antag | CCR6 antag | APJ ag | HTR2A ag | EBI2 conf | EBI2 agonist | bGal cs
O=C(COc1ccc(Cl)cc1)Nc1ccc(N2CCN(C(=O)c3ccco3)CC2)cc1 | 4.9 | 3.2 | 54.1* | -6.7 | 8.2 | 2.2 | 32.8 | 0.3 | 4.2
O=C(/C=C1\OCc2ccccc21)OCc1ccccc1 | nt | nt | 8.1 | nt | nt | -4.5 | nt | nt | nt
CN1CCN(S(=O)(=O)c2cccc(C(=O)Oc3cccc(C#N)c3)c2)CC1 | 3.8 | 3.0 | -19.0 | -7.3 | 2.5 | 2.7 | nt | nt | nt
COc1ccc(CNc2oc(COc3ccc(Cl)cc3)nc2C#N)cc1 | -2.9 | -13.1 | 42.1* | 22.3 | 0.7 | -10.0 | 28.8 | -0.2 | 1.0
CC1=CC(C)(C)Nc2ccc(OS(=O)(=O)c3ccc(C)cc3)cc21 | -1.8 | -3.5 | 42.3* | 11.2 | 7.4 | 0.7 | 13.5 | -0.3 | 2.1
Cc1ccc(SCc2[nH]nc3c2C(c2cccnc2)C(C#N)=C(N)O3)cc1 (configuration not stated) | -6.4 | 12.5 | 4.6 | 4.0 | -0.5 | -3.6 | nt | nt | nt
Cc1ccc(Sc2ncccc2C(=O)N(C)Cc2cccs2)c(C)c1 | -1.0 | 12.6 | 4.5 | 10.6 | -0.1 | -1.6 | nt | nt | nt
COc1ccc(C(=O)N2CCN(c3ccc([N+](=O)[O-])c(-n4nc(C)cc4C)c3)CC2)cc1 | 5.5 | -0.1 | 59.5* | 17.5 | -0.7 | 4.4 | 24.2 | -0.8 | -5.6
CCOC(=O)N1CCN(C(=O)COc2ccc(Br)cc2Cl)CC1 | 6.5 | 8.4 | 61.9* | 15.9 | -0.5 | 0.9 | 27.8 | 1.4 | 1.8
CC1CC(C)CN(S(=O)(=O)c2ccc(NC(=S)NC(=O)c3ccccc3)cc2)C1 (configuration not stated) | 23.1 | -6.7 | 46.8* | 34.6 | -4.4 | -7.0 | 21.0 | 1.2 | 4.6
O=C(NCCc1ccc(Cl)cc1)c1ccc(CS(=O)Cc2ccc(Cl)cc2)o1 (configuration not stated) | -6.4 | 3.1 | 67.9* | 6.0 | 0.3 | 7.4 | 54.2* | -1.7 | -8.2
COC(=O)CN1C(=O)NC2(CCCc3ccccc32)C1=O (configuration not stated) | -11.5 | 10.7 | -6.3 | 2.5 | -2.6 | -4.4 | nt | nt | nt
CC(C)N(C)c1ncnc2c1ncn2[C@H]1CN(Cc2ccc(Cl)cc2)C[C@@H](CO)O1 | -0.4 | nt | 82.8* | nt | nt | 1.6 | 77.0* | -2.3 | -8.7
COC(=O)c1ccc2nc(-c3ccc(C#N)cc3)c(Cc3ccsc3)n2c1 | 14.2 | nt | 63.4* | nt | nt | 2.2 | 51.7* | -1.4 | -17.2
CN(C)S(=O)(=O)c1ccc(C(=O)Nc2ccc(Cl)cc2)cc1 | 1.2 | -64.7 | 53.2* | -3.5 | 0.1 | 2.7 | 50.5* | 3.0 | -3.1
CC(NC(=O)COc1cccnc1[N+](=O)[O-])c1ccc(Cl)cc1 (configuration not stated) | 6.8 | -1.7 | -6.3 | -5.3 | -2.1 | -0.1 | nt | nt | nt
CCOC(=O)CN1C(=O)CC(c2ccccc2)C1=O (configuration not stated) | -5.6 | 12.3 | 7.9 | 6.5 | -2.5 | -3.0 | nt | nt | nt
Cc1ccc(CCNC(=O)C2CCN(S(=O)(=O)c3cccc4nonc34)CC2)cc1 | 5.6 | 9.3 | 0.7 | 10.0 | 1.0 | 2.3 | nt | nt | nt
CC1CCN(C(=O)c2ccc3c(c2)OCO3)CC1 | 7.9 | 7.4 | -3.9 | 13.1 | 6.3 | 5.8 | nt | nt | nt
Cc1cccc(NC(=O)CN(CC2CCCO2)C(=O)c2ccc(S(C)(=O)=O)cc2)c1C (configuration not stated) | 0.8 | -15.9 | -1.3 | 13.2 | -1.4 | 3.2 | nt | nt | nt
COc1ccc(-c2cc(C(=O)N3CCN(c4ccccc4OC)CC3)no2)cc1 | 5.8 | -5.9 | 68.3* | 11.2 | -4.4 | 1.5 | 42.3 | -2.0 | -9.7
Cc1ccccc1NC(=O)NNC(=O)COc1ccc2ccccc2c1 | -4.6 | 15.9 | -5.3 | 3.0 | -5.1 | -2.5 | nt | nt | nt
